Most compounds without a hit are left out; they make up all but 2.3% or so of the library.
STEP block – inhibitors of human striatal-enriched phosphatase STEP; P54829; recombinant STEP, OMFP fluorogenic substrate, fluorescence; inhibition, % at 20 µM; 360,000 tested, 0.25% active; AID 588621;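 active = inhibition at 20 µM, scaled per plate between control wells, above about 37%, limit read from the data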;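 note: 0% = DMSO with enzyme and substrate and 100% = substrate only without enzyme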
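Material: STEP (striatal-enriched tyrosine phosphatase) enzyme, cell-free; Compound dosing: 20 µM single dose in 1% DMSO; Technique: fluorescence read at 480 nm ex / 540 nm em; Times: reaction 20 min, ambient temperature; Medium: 50 mM Bis-Tris pH 6.0 with 2.5 mM DTT and 0.005% Tween 20; Also added: OMFP at 25 µM.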
LMPTP block – blocks human LMPTP phosphatase; P24666; AID 651560; inhibition, % at 20 µM; 360,000 tested, 0.22% active; recombinant LMPTP-A, OMFP fluorogenic substrate, fluorescence intensity;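 active = compounds that cut the enzyme signal by at least half of the control window in the single-dose screen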;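 note: plate controls were DMSO wells with enzyme plus substrate for no effect and substrate without enzyme for full effect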
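Assay system: LMPTP-A, protein tyrosine phosphatase of low molecular weight / Medium: pH 6.0 Bis-Tris buffer with DTT and Triton X-100 / Schedule: 50 min enzyme reaction at room temperature, protected from light / Measured by: endpoint fluorescence intensity from OMFP dephosphorylation / Read-out basis: % inhibition relative to no-enzyme and uninhibited control wells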
SUMO1 PPI mod – modulators of human SUMO1-mediated protein-protein interactions | P63165 | SUMO1 binding to a labelled peptide, TR-FRET, 1 h | inhibition, % at 20 µM | 360,000 tested, 0.33% active | AID 602429; in the data active = inhibition above about 37%
Rpn11 inh – blocks the human proteasome subunit Rpn11; O00487; human 26S proteasome, Ub4-pepOG fluorescence polarization; 20S core pre-blocked with epoxomicin; inhibition, % at 20 µM; AID 588493; 360,000 tested, 0.59% active;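 active = inhibition at 20 µM, scaled to each plate's controls, above about 33%, limit read from the data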
DNMT1 block – inhibitors of human DNMT1. AID 588458. P26358. DNMT1 molecular beacon, Hinp1I cleavage, fluorescence. 360,000 tested, 0.83% active. inhibition (reported as % activation of signal), % at 10 µM; in the data active = inhibition above about 50%
Scp1 inh – blocks human Scp-1 phosphatase activity | Recombinant Scp1, phosphopeptide, malachite green phosphate absorbance | Q9GZU7 | AID 493091 | inhibition, % at 20 µM | 340,000 tested, 0.88% active;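 active = inhibition above about 50% at 20 µM, limit read from the data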;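 note: plate controls were DMSO wells with enzyme for no effect and wells lacking enzyme for full effect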
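Material – SCP-1 phosphatase catalytic domain, residues 76-261 · Buffer or medium – Acidic Tris acetate buffer with magnesium and detergent · Also added – Phospho 17-mer peptide substrate · Compound – single 20 µM dose, 1% DMSO · Times – 45 min room-temperature reaction, 5 min colour, 30 min stabiliser · Technique – Phosphate-binding colour reagent, absorbance read at 630 nm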
An asterisk follows results filed as active; i = inactive; · = no result shown; + = active, no number.

SMILES	STEP block	LMPTP block	SUMO1 PPI mod	Rpn11 inh	DNMT1 block	Scp1 inh
C=CCn1c(NS(=O)(=O)c2ccccc2)c(S(=O)(=O)c2ccc(C)cc2)c2nc3ccccc3nc21	-7.0	2.9	32.0	1.3	-3.5	-7.6
Cc1ccc(NS(=O)(=O)c2ccc(Cl)c(C(=O)Nc3cccc(C(=O)O)c3)c2)cc1	1.5	0.1	0.5	-3.3	-2.5	-2.2
CCCCc1nc(SCC(=O)N2CCCCC2)c2c(=O)n(C)c(=O)n(C)c2n1	1.3	-0.8	3.7	-7.9	1.2	-8.6
CCC(=O)c1ccc(OCC(=O)OCC(=O)N(CCC#N)c2ccc3c(c2)OCCO3)cc1	0.2	-1.9	4.9	3.2	2.2	-9.6
Cc1cccn2c(=O)c3cc(C(=O)NCCc4ccccc4)c(=N)n(CCCn4ccnc4)c3nc12	-1.5	64.2*	-5.1	4.7	12.9	4.1
C#CCOCCOCCOCCNc1nc(N2CCN(C(=O)CCCCCCCCCCNC(=O)[C@H](CCCCN)n3cc(CCO)nn3)CC2)nc(N2CCN(C(=O)CCCCCCCCCCNC(=O)[C@@H]([C@H](C)O)n3cc(C)nn3)CC2)n1	-3.8	-5.3	-52.2	7.4	-102.1	5.0
O=C(CSc1nnc(-c2ccco2)c(-c2ccco2)n1)c1ccccc1	5.4	8.0	29.9	-0.5	84.7*	45.0
Cn1c(=O)n(C)c2cc(N3CCOCC3)c(NC(=O)c3ccc(F)cc3)cc21	-1.9	-1.3	48.8*	1.0	3.5	-2.2
O=C(CSc1ccc(S(=O)(=O)N2CCCC2)cn1)Nc1ccc([N+](=O)[O-])cc1C(F)(F)F	3.0	1.2	-27.1	4.1	-3.4	-8.2
O=C(Nc1cccc(F)c1)C1CCCN1S(=O)(=O)c1cccc2cccnc12 (stereo unspecified)	2.7	-0.6	-0.6	-0.1	1.5	-9.1
Cc1oc(-c2cc(F)ccc2F)nc1CN1CCN(c2cnccn2)CC1	-0.7	0.2	43.8*	-5.7	-4.2	4.2
O=C(O)CCCN1C(=O)/C(=C/C=C/c2ccco2)SC1=S	54.3*	35.0	103.2*	·	87.0*	96.7*
CN(C)c1ccc(/C=N/N=C2/NC(=O)/C(=C/c3ccc([N+](=O)[O-])cc3)S2)cc1	7.3	4.1	-30.2	11.7	66.1*	-1.9
CCOC(=O)c1sc(N/N=C/c2cc(Br)c(O)c(OC)c2)nc1C	83.7*	-0.2	39.5	24.0	-9.3	2.3
CCOc1ccc(NS(=O)(=O)c2ccc(C)c(C(=O)NCCCn3ccnc3)c2)cc1	-0.3	0.3	0.7	-0.1	-3.8	-1.3
CCc1nnc(NC(=O)CSc2ncnc3c2oc2ccccc23)s1	-0.4	1.3	65.5*	-0.5	-21.5	-6.5
CC1(c2nnc(Cc3ccccc3)o2)CC(c2ccncc2)=NO1 (stereo unspecified)	-0.1	0.3	0.7	-2.5	-0.6	-0.2
O=C(CSC(=S)N1CCOCC1)Nc1nc(-c2ccccc2)c(-c2ccccc2)o1	0.1	2.8	2.9	5.0	-16.7	-5.2
COc1cc(-c2nc(-c3ccc(Br)o3)no2)cc(OC)c1OC	3.1	1.5	53.2*	4.3	45.3	-6.6
CCCCNc1ncnc2[nH]ncc12	-2.9	-5.8	2.1	1.4	9.7	8.0
Cc1ccc([C@@H]2[C@@H]3C(=O)N(C)C(=O)[C@@H]3[C@]3(C)C(=O)N(CC4CC4)CC(=O)N23)o1	-3.7	-1.5	3.7	0.4	1.2	7.1
O=C(NC1CC1)c1cc(-c2ccco2)nc2ccccc12	19.8	51.4*	40.4*	1.3	90.2*	80.5*
O=C(Nc1ccccc1-c1nc2ccccc2[nH]1)c1ccc(S(=O)(=O)N2CCCCC2)cc1	47.1*	0.2	9.8	-0.7	-2.1	-2.0
O=C1C(C2=C(O)c3ccccc3C2=O)=Nc2ccccc21	27.1	0.7	-5.6	10.0	41.1	51.7*
COc1ccc(N2CC(C(=O)Nc3ccccc3N3CCCC3)CC2=O)c(OC)c1 (stereo unspecified)	1.1	0.0	5.2	1.9	-2.7	-3.8
SMILES	STEP block	LMPTP block	SUMO1 PPI mod	Rpn11 inh	DNMT1 block	Scp1 inh
Cc1c(C)c2ccc(OCC(=O)Nc3ccccn3)cc2oc1=O	0.3	0.1	55.5*	-1.8	-0.8	5.8
OCCCNc1c2ccccc2nc2ccccc12	-0.8	26.5	-31.2	1.3	66.8*	-4.4
CC(=O)c1sc(Nc2ccc3c(c2)OCO3)nc1C	2.2	0.9	-29.2	-9.0	6.0	·
C[C@@H]1NC(=O)c2cc([N+](=O)[O-])cc(I)c2OCC[C@@H](C(N)=O)NC(=O)[C@H](CCCCN)NC1=O	2.2	-2.4	-20.7	-4.7	3.9	-8.1
O=C(N=Nc1c(O)[nH]c2ccc(F)cc12)c1ccc(NS(=O)(=O)c2cccs2)cc1	1.6	52.6*	-3.7	-4.0	47.8	-10.2
O=C(Nc1ccc2c(c1)OCO2)c1cc(C2CCCCN2C(=O)CCCc2ccccc2)on1 (stereo unspecified)	-0.3	6.0	3.6	-3.3	-0.8	·
CC(C)CNC(=S)N1CCN(C(c2ccccc2)c2ccccc2)CC1	2.6	0.8	1.3	2.8	0.1	-7.8
O=S(=O)(O)c1cc(O)c2c(O)c(N=Nc3cc(Cl)ccc3O)c(S(=O)(=O)O)cc2c1	100.8*	102.1*	84.2*	0.6	84.8*	83.3*
CN(C)C(CNC(=O)C1CC(=O)N(Cc2ccccc2)C1)c1ccccc1 (stereo unspecified)	-1.3	-3.4	2.2	-2.2	2.4	-2.3
C#CCCC(=O)c1ccccc1/C=[N+](\[O-])c1ccccc1	1.6	0.4	-3.6	64.2*	-8.3	-5.0
Cc1cc(-c2ccccc2)n2nc(N)nc2n1	2.2	0.1	-3.8	1.9	0.7	-10.6
Cc1cc(N2CCN(C(C(=O)NC3CCCC3)c3ccc(F)cc3)CC2)c2ccccc2n1 (stereo unspecified)	·	45.4	-1.0	·	·	·
Cc1cc(C(=O)N/N=C/c2ccc(O)c(O)c2O)c(C)n1-c1ccccc1	11.7	55.9*	8.1	15.8	10.0	9.2
CCCN1C(=O)CC(c2ccc(OC)c(OC)c2)C1=O (stereo unspecified)	-0.7	47.1*	2.3	10.9	-3.4	·
COc1ccc(/C=C/C(=O)NCCSCc2ccco2)cc1OC	2.5	0.6	3.3	2.0	-4.2	-14.8
CNc1ccc2c3c(cccc13)C(=O)N(C)C2=O	-205.5	-21.4	-228.4	-247.4	+	-12.5
COc1cccc(-c2nc(CS(=O)CC(=O)NCc3ccccc3Cl)c(C)o2)c1 (stereo unspecified)	4.6	-0.4	1.6	7.1	1.7	-1.2
CS(=O)(=O)N1CCC(Oc2ccccc2C(=O)NC(C2CC2)C2CC2)CC1	-2.2	-1.5	40.2*	-2.7	5.0	-0.3
COc1ccc(Cl)cc1Nc1nnc(-c2ccncc2)s1	83.4*	0.0	95.8*	5.3	39.0	90.3*

Bioassay records as filed in PubChem BioAssay.
